Experimental data reported in ChEMBL document CHEMBL1781932 (J Med Chem, 2011).
Converted amounts (≈) assume the structure as drawn.

Experiments:
Format in all cases: functional
Staphylococcus aureus [1] = test: Antimicrobial activity against tetracycline-susceptible Staphylococcus aureus isolate 101 by CLSI dilution method
Staphylococcus aureus [2] = test: Antimicrobial activity against methicillin-, tetracycline-resistant Staphylococcus aureus isolate 161 harboring tetM gene by CLSI dilution method
Staphylococcus aureus [3] = test: Antimicrobial activity against tetracycline-resistant Staphylococcus aureus isolate 158 harboring tetK gene by CLSI dilution method
Enterococcus faecalis [4] = test: Antimicrobial activity against tetracycline-susceptible Enterococcus faecalis isolate 103 by CLSI dilution method
Summary of the method: (§1)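 Broth microdilution per CLSI in fresh cation-adjusted Mueller Hinton broth, kept at 4 °C before testing, with defibrinated horse blood added as appropriate. Strains were from ATCC. MIC in µg/mL. Runs were accepted when comparator antibiotics against ATCC quality-control strains fell within recommended ranges.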

Enterococcus faecalis [5] = test: Antimicrobial activity against tetracycline-resistant Enterococcus faecalis isolate 159 harboring […] gene by CLSI dilution method
Streptococcus pneumoniae [6] = test: Antimicrobial activity against tetracycline-susceptible Streptococcus pneumoniae isolate 106 by CLSI dilution method; summary of the method: as §1
Streptococcus pneumoniae [7] = test: Antimicrobial activity against tetracycline-resistant Streptococcus pneumoniae isolate 160 harboring tetM gene by CLSI dilution method
Escherichia coli [8] = test: Antimicrobial activity against tetracycline-susceptible Escherichia coli isolate 107 by CLSI dilution method; summary of the method: as §1
Escherichia coli [9] = test: Antimicrobial activity against tetracycline-resistant Escherichia coli isolate 155 harboring tetA gene by CLSI dilution method
Acinetobacter baumannii = test: Antimicrobial activity against tetracycline-susceptible Acinetobacter baumannii isolate 110 by CLSI dilution method; summary of the method: as §1
Pseudomonas aeruginosa = test: Antimicrobial activity against tetracycline-susceptible Pseudomonas aeruginosa isolate 111 by CLSI dilution method; summary of the method: as §1
Enterobacter cloacae = test: Antimicrobial activity against tetracycline-susceptible Enterobacter cloacae isolate 108 by CLSI dilution method; summary of the method: as §1
Klebsiella pneumoniae [10] = test: Antimicrobial activity against tetracycline-susceptible Klebsiella pneumoniae isolate 109 by CLSI dilution method; summary of the method: as §1
Klebsiella pneumoniae [11] = test: Antimicrobial activity against tetracycline-resistant Klebsiella pneumoniae isolate 153 harboring tetA gene by CLSI dilution method

Compound: COCCNCc1ccc2c(N(C)C)c3c(c(O)c2c1)C(=O)C1=C(O)[C@]2(O)C(=O)C(C(N)=O)=C(O)[C@@H](N(C)C)[C@@H]2C[C@@H]1C3
- MIC (Staphylococcus aureus [1]): 0.5 µg/mL (≈ 0.841 µM)
- MIC (Staphylococcus aureus [2]): 8 µg/mL (≈ 13.5 µM)
- MIC (Staphylococcus aureus [3]): 0.5 µg/mL (≈ 0.841 µM)
- MIC (Enterococcus faecalis [4]): 1 µg/mL (≈ 1.68 µM)
- MIC (Enterococcus faecalis [5]): 8 µg/mL (≈ 13.5 µM)
- MIC (Streptococcus pneumoniae [6]): 0.0625 µg/mL (≈ 0.105 µM)
- MIC (Streptococcus pneumoniae [7]): 1 µg/mL (≈ 1.68 µM)
- MIC (Escherichia coli [8]): 4 µg/mL (≈ 6.73 µM)
- MIC (Escherichia coli [9]): 32 µg/mL (≈ 53.8 µM)
- MIC (Acinetobacter baumannii): 2 µg/mL (≈ 3.36 µM)
- MIC (Pseudomonas aeruginosa): > 32 µg/mL
- MIC (Enterobacter cloacae): 16 µg/mL (≈ 26.9 µM)
- MIC (Klebsiella pneumoniae [10]): 16 µg/mL (≈ 26.9 µM)
- MIC (Klebsiella pneumoniae [11]): 32 µg/mL (≈ 53.8 µM)

Compound: CN(C)c1ccc(-c2ccc3cc4c(c(O)c3c2)C(=O)C2=C(O)[C@]3(O)C(=O)C(C(N)=O)=C(O)[C@@H](N(C)C)[C@@H]3C[C@@H]2C4)cc1
- MIC (Staphylococcus aureus [1]): > 32 µg/mL
- MIC (Staphylococcus aureus [2]): > 32 µg/mL
- MIC (Staphylococcus aureus [3]): 16 µg/mL (≈ 27.4 µM)
- MIC (Enterococcus faecalis [4]): > 32 µg/mL
- MIC (Enterococcus faecalis [5]): 16 µg/mL (≈ 27.4 µM)
- MIC (Streptococcus pneumoniae [6]): > 32 µg/mL
- MIC (Streptococcus pneumoniae [7]): > 32 µg/mL
- MIC (Escherichia coli [8]): > 32 µg/mL
- MIC (Escherichia coli [9]): > 32 µg/mL
- MIC (Acinetobacter baumannii): > 32 µg/mL
- MIC (Pseudomonas aeruginosa): > 32 µg/mL
- MIC (Enterobacter cloacae): > 32 µg/mL
- MIC (Klebsiella pneumoniae [10]): > 32 µg/mL
- MIC (Klebsiella pneumoniae [11]): > 32 µg/mL

Compound: CN(C)[C@@H]1C(O)=C(C(N)=O)C(=O)[C@@]2(O)C(O)=C3C(=O)c4c(cc5ccc(CN6CC(F)(F)C6)cc5c4O)C[C@H]3C[C@@H]12
- MIC (Staphylococcus aureus [1]): 1 µg/mL (≈ 1.76 µM)
- MIC (Staphylococcus aureus [2]): 1 µg/mL (≈ 1.76 µM)
- MIC (Staphylococcus aureus [3]): 1 µg/mL (≈ 1.76 µM)
- MIC (Enterococcus faecalis [4]): 1 µg/mL (≈ 1.76 µM)
- MIC (Enterococcus faecalis [5]): 1 µg/mL (≈ 1.76 µM)
- MIC (Streptococcus pneumoniae [6]): 2 µg/mL (≈ 3.51 µM)
- MIC (Streptococcus pneumoniae [7]): 4 µg/mL (≈ 7.02 µM)
- MIC (Escherichia coli [8]): > 32 µg/mL
- MIC (Escherichia coli [9]): > 32 µg/mL
- MIC (Acinetobacter baumannii): > 32 µg/mL
- MIC (Pseudomonas aeruginosa): > 32 µg/mL
- MIC (Enterobacter cloacae): > 32 µg/mL
- MIC (Klebsiella pneumoniae [10]): > 32 µg/mL
- MIC (Klebsiella pneumoniae [11]): > 32 µg/mL

Compound: CNc1cccc2c(O)c3c(cc12)C[C@H]1C[C@H]2[C@H](N(C)C)C(O)=C(C(N)=O)C(=O)[C@@]2(O)C(O)=C1C3=O
- MIC (Staphylococcus aureus [1]): 2 µg/mL (≈ 4.05 µM)
- MIC (Staphylococcus aureus [2]): 4 µg/mL (≈ 8.11 µM)
- MIC (Staphylococcus aureus [3]): 2 µg/mL (≈ 4.05 µM)
- MIC (Enterococcus faecalis [4]): 4 µg/mL (≈ 8.11 µM)
- MIC (Enterococcus faecalis [5]): 4 µg/mL (≈ 8.11 µM)
- MIC (Streptococcus pneumoniae [6]): 4 µg/mL (≈ 8.11 µM)
- MIC (Streptococcus pneumoniae [7]): 16 µg/mL (≈ 32.4 µM)
- MIC (Escherichia coli [8]): > 32 µg/mL
- MIC (Escherichia coli [9]): > 32 µg/mL
- MIC (Acinetobacter baumannii): 32 µg/mL (≈ 64.8 µM)
- MIC (Pseudomonas aeruginosa): > 32 µg/mL
- MIC (Enterobacter cloacae): > 32 µg/mL
- MIC (Klebsiella pneumoniae [10]): > 32 µg/mL
- MIC (Klebsiella pneumoniae [11]): > 32 µg/mL

Compound: CNc1c2c(c(O)c3cc(CN4CCC4)ccc13)C(=O)C1=C(O)[C@]3(O)C(=O)C(C(N)=O)=C(O)[C@@H](N(C)C)[C@@H]3C[C@@H]1C2
- MIC (Staphylococcus aureus [1]): 2 µg/mL (≈ 3.55 µM)
- MIC (Staphylococcus aureus [2]): 8 µg/mL (≈ 14.2 µM)
- MIC (Staphylococcus aureus [3]): 2 µg/mL (≈ 3.55 µM)
- MIC (Enterococcus faecalis [4]): 4 µg/mL (≈ 7.11 µM)
- MIC (Enterococcus faecalis [5]): 8 µg/mL (≈ 14.2 µM)
- MIC (Streptococcus pneumoniae [6]): 0.25 µg/mL (≈ 0.444 µM)
- MIC (Streptococcus pneumoniae [7]): 1 µg/mL (≈ 1.78 µM)
- MIC (Escherichia coli [8]): 4 µg/mL (≈ 7.11 µM)
- MIC (Escherichia coli [9]): > 32 µg/mL
- MIC (Acinetobacter baumannii): > 32 µg/mL
- MIC (Pseudomonas aeruginosa): > 32 µg/mL
- MIC (Enterobacter cloacae): 32 µg/mL (≈ 56.9 µM)
- MIC (Klebsiella pneumoniae [10]): 32 µg/mL (≈ 56.9 µM)
- MIC (Klebsiella pneumoniae [11]): > 32 µg/mL

Compound: CN(C)[C@@H]1C(O)=C(C(N)=O)C(=O)[C@@]2(O)C(O)=C3C(=O)c4c(cc5c(CNC6CC6)cccc5c4O)C[C@H]3C[C@@H]12
- MIC (Staphylococcus aureus [1]): 2 µg/mL (≈ 3.75 µM)
- MIC (Staphylococcus aureus [2]): 16 µg/mL (≈ 30 µM)
- MIC (Staphylococcus aureus [3]): 1 µg/mL (≈ 1.87 µM)
- MIC (Enterococcus faecalis [4]): 4 µg/mL (≈ 7.5 µM)
- MIC (Enterococcus faecalis [5]): 16 µg/mL (≈ 30 µM)
- MIC (Streptococcus pneumoniae [6]): 0.5 µg/mL (≈ 0.937 µM)
- MIC (Streptococcus pneumoniae [7]): 4 µg/mL (≈ 7.5 µM)
- MIC (Escherichia coli [8]): 16 µg/mL (≈ 30 µM)
- MIC (Escherichia coli [9]): > 32 µg/mL
- MIC (Acinetobacter baumannii): 4 µg/mL (≈ 7.5 µM)
- MIC (Pseudomonas aeruginosa): > 32 µg/mL
- MIC (Enterobacter cloacae): > 32 µg/mL
- MIC (Klebsiella pneumoniae [10]): 32 µg/mL (≈ 60 µM)
- MIC (Klebsiella pneumoniae [11]): > 32 µg/mL

Compound: CN(C)[C@@H]1C(O)=C(C(N)=O)C(=O)[C@@]2(O)C(O)=C3C(=O)c4c(c(F)c5ccc(CN6CCCC6)cc5c4O)C[C@H]3C[C@@H]12
- MIC (Staphylococcus aureus [1]): 0.25 µg/mL (≈ 0.442 µM)
- MIC (Staphylococcus aureus [2]): 1 µg/mL (≈ 1.77 µM)
- MIC (Staphylococcus aureus [3]): 0.125 µg/mL (≈ 0.221 µM)
- MIC (Enterococcus faecalis [4]): 0.125 µg/mL (≈ 0.221 µM)
- MIC (Enterococcus faecalis [5]): 1 µg/mL (≈ 1.77 µM)
- MIC (Streptococcus pneumoniae [6]): 0.0313 µg/mL (≈ 0.0553 µM)
- MIC (Streptococcus pneumoniae [7]): 0.0313 µg/mL (≈ 0.0553 µM)
- MIC (Escherichia coli [8]): 1 µg/mL (≈ 1.77 µM)
- MIC (Escherichia coli [9]): 4 µg/mL (≈ 7.07 µM)
- MIC (Acinetobacter baumannii): 0.25 µg/mL (≈ 0.442 µM)
- MIC (Pseudomonas aeruginosa): 32 µg/mL (≈ 56.6 µM)
- MIC (Enterobacter cloacae): 4 µg/mL (≈ 7.07 µM)
- MIC (Klebsiella pneumoniae [10]): 2 µg/mL (≈ 3.54 µM)
- MIC (Klebsiella pneumoniae [11]): 4 µg/mL (≈ 7.07 µM)

Compound: CN(C)Cc1ccc2cc3c(c(O)c2c1)C(=O)C1=C(O)[C@]2(O)C(=O)C(C(N)=O)=C(O)[C@@H](N(C)C)[C@@H]2C[C@@H]1C3
- MIC (Staphylococcus aureus [1]): 0.25 µg/mL (≈ 0.479 µM)
- MIC (Staphylococcus aureus [2]): 1 µg/mL (≈ 1.92 µM)
- MIC (Staphylococcus aureus [3]): 0.25 µg/mL (≈ 0.479 µM)
- MIC (Enterococcus faecalis [4]): 0.25 µg/mL (≈ 0.479 µM)
- MIC (Enterococcus faecalis [5]): 1 µg/mL (≈ 1.92 µM)
- MIC (Streptococcus pneumoniae [6]): 0.0313 µg/mL (≈ 0.06 µM)
- MIC (Streptococcus pneumoniae [7]): 0.125 µg/mL (≈ 0.24 µM)
- MIC (Escherichia coli [8]): 1 µg/mL (≈ 1.92 µM)
- MIC (Escherichia coli [9]): 4 µg/mL (≈ 7.67 µM)
- MIC (Acinetobacter baumannii): 2 µg/mL (≈ 3.83 µM)
- MIC (Pseudomonas aeruginosa): > 32 µg/mL
- MIC (Enterobacter cloacae): 2 µg/mL (≈ 3.83 µM)
- MIC (Klebsiella pneumoniae [10]): 2 µg/mL (≈ 3.83 µM)
- MIC (Klebsiella pneumoniae [11]): 4 µg/mL (≈ 7.67 µM)
